Measured values reported in ChEMBL document CHEMBL1141666, “Synthesis of novel substituted 1,3-diaryl propenone derivatives and their antimalarial activity in vitro” (Eur J Med Chem, 2008).
Converted amounts (≈) assume the structure as drawn.

tested on: Plasmodium falciparum; experiment: Antimalarial activity against asexual blood stage of Plasmodium falciparum 3D7 after 48 hrs by candle jar method; type: functional, organism-based; settings: 3D7, 48 h
Summary of the method: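 Asexual blood-stage parasites grown in B+ human erythrocytes, RPMI-1640 with 10% heat-inactivated pooled compatible serum; exposed to graded compound concentrations in triplicate, 48 h, 37 °C. Percent parasitemia inhibition versus controls from Giemsa-stained thin smears; IC50 from concentration-response curve.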

| SMILES | IC50 |
| --- | --- |
| COc1cc(/C=C/C(=O)c2ccc(N3CCCCC3)cc2)cc(OC)c1OC | 7.16 µg/mL (≈ 18.8 µM) |
| COc1cc(/C=C/C(=O)c2ccc(-n3cncn3)cc2)cc(OC)c1OC | 8.03 µg/mL (≈ 22 µM) |
| O=C(/C=C/c1ccc(Cl)cc1)c1ccc(N2CCCC2)cc1 | 6.01 µg/mL (≈ 19.3 µM) |
| O=C(/C=C/c1ccc(Cl)cc1)c1ccc(-n2nnc3ccccc32)cc1 | 2.5 µg/mL (≈ 6.95 µM) |
| COc1cc(/C=C/C(=O)c2ccc(-n3cccn3)cc2)cc(OC)c1OC | 6 µg/mL (≈ 16.5 µM) |
| O=C(/C=C/c1ccc(Cl)cc1)c1ccc(N2CCOCC2)cc1 | 9.1 µg/mL (≈ 27.8 µM) |
| O=C(/C=C/c1ccc(Cl)cc1)c1ccc(N2CCCCC2)cc1 | 5.15 µg/mL (≈ 15.8 µM) |
| O=C(/C=C/c1ccc(Cl)cc1)c1ccc(-n2cccc2)cc1 | 2.93 µg/mL (≈ 9.52 µM) |
| O=C(/C=C/c1ccc(Cl)cc1)c1ccc(-n2cccn2)cc1 | 7.76 µg/mL (≈ 25.1 µM) |
| COc1ccc(/C=C/C(=O)c2ccc(-n3nnc4ccccc43)cc2)cc1 | 6.8 µg/mL (≈ 19.1 µM) |
| COc1ccc(/C=C/C(=O)c2ccc(-n3cccn3)cc2)cc1 | 12.3 µg/mL (≈ 40.5 µM) |
| O=C(/C=C/c1ccc(Cl)cc1)c1ccc(-n2cncn2)cc1 | 1.52 µg/mL (≈ 4.91 µM) |
| COc1cc(/C=C/C(=O)c2ccc(N3CCOCC3)cc2)cc(OC)c1OC | 4.6 µg/mL (≈ 12 µM) |
| O=C(/C=C/c1ccc(Cl)cc1)c1ccc(-n2ccnc2)cc1 | 8.26 µg/mL (≈ 26.8 µM) |
